ChEMBL document CHEMBL1142103, “Bioactive lignans from Peperomia heyneana” (J Nat Prod, 2007)
pEC50: −log10 of the molar value.

Columns and labels:
[1] = system: Human immunodeficiency virus 1; experiment: Antiviral activity against on HIV1 3b infected C8166 cells assessed as syncytial cell formation after 3 days; format: functional, organism-based; details: Human immunodeficiency virus 1, 3b, C8166, 72 h
How it was run: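 C8166 cells (8 × 10^5/mL) seeded with serial concentrations of compound, then infected with HIV-1 IIIB at 1300 TCID50/well; 3 days at 37 °C, 5% CO2. Syncytia (multinucleated giant cells) counted per well under inverted microscope; percent inhibition of syncytium formation versus untreated infected controls gives EC50.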

[2] = Cytotoxicity against C8166 cells by MTT method; format: cell-based; details: human
How it was run: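 Uninfected C8166 cells (4 × 10^5/mL) exposed to graded compound concentrations for 72 h at 37 °C, 5% CO2. Supernatant removed, MTT (5 mg/mL stock in PBS) added for 4 h, formazan dissolved in 50% DMF–20% SDS, absorbance read at 595/630 nm. CC50 (50% loss of viable cells) taken from dose-response curve.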

[3] = Selectivity index, ratio of CC50 for C8166 cells to IC50 for HIV1 infected C8166 cells; format: functional
How it was run: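 Therapeutic index computed as CC50 (MTT viability of uninfected C8166, 72 h) divided by EC50 (inhibition of HIV-1 IIIB syncytium formation in C8166, 3 days), both run in parallel.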

SMILES	pEC50 [1]	CC50 [2]	Ratio CC50/EC50 [3]
COc1cc(C(c2cc(OC)c(OC)c(OC)c2)[C@@H]2COC(=O)[C@H]2C)cc(OC)c1OC [PEPEROMIN C]	4.37	192 µM	4.5
COc1cc(C(c2cc(OC)c3c(c2)OCO3)[C@@H]2COC(=O)[C@H]2C)cc2c1OCO2 [PEPEROMIN A]	5.28	43.2 µM	8.2
COc1cc([C@H]2O[C@H](c3cc(OC)c4c(c3)OCO4)[C@@H](COC(C)=O)[C@@H]2CO)cc(OC)c1O	4.30	229 µM	4.6
Cc1cn([C@H]2C[C@H](N=[N+]=[N-])[C@@H](CO)O2)c(=O)[nH]c1=O [ZIDOVUDINE]	7.77	4550 µM	> 100000
COc1cc([C@@H](c2cc(OC)c3c(c2)OCO3)[C@@H]2COC(=O)[C@H]2C)cc(OC)c1OC [PEPEROMIN B]	5.27	49.1 µM	9.1
COc1cc(C(c2cc(OC)c(OC)c(OC)c2)C2COC(=O)C2C)cc(O)c1OC (stereo not drawn)	4.56	140 µM	5.1
